Data set [1] concerns Human alphaherpesvirus 1. Kind of data set: Antiviral activity against ACV-resistant Herpes simplex virus 1 AR-29 infected in African green monkey Vero cells assessed as inhibition of viral infection measured after 72 hrs by crystal violet staining based plaque reduction assay. The format is functional, organism-based. The settings on record: Human alphaherpesvirus 1, AR-29, Vero. The procedure, abridged: (§1)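 Plaque reduction in Vero cells. Mangiferin at 3.12, 6.25, 12.5 or 25 μg/mL is added at infection (0 h) with HSV-1 (10^5 PFU/mL). Agarose overlay with 25 mM MgCl2, 72 h at 37 °C/5% CO2, 20% formaldehyde fix, 0.5% crystal violet stain. %VI is taken against virus control. IC50 comes from linear regression of inhibition curves. Triplicate independent experiments.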

Data set [2] concerns Human alphaherpesvirus 1. Description: Antiviral activity against ACV-resistant Herpes simplex virus 1 AR-29 infected in African green monkey Vero cells assessed as inhibition of viral infection at 25 ug/ml measured after 72 hrs by crystal violet staining based plaque reduction assay relative to control. The format is functional. Particulars: Human alphaherpesvirus 1, AR-29, Vero. The procedure, abridged:
as §1

Data set [3] concerns Human alphaherpesvirus 1. Description: Antiviral activity against ACV-resistant Herpes simplex virus 1 AR-29 infected in male Balb/c mouse assessed as reduction in ulcerated lesion at 0.7% w/w applied topically 5 times a day at 3 hrs interval for 10 days measured on day 5 post infection. It counts as functional, organism-based. In outline: (§2)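 Balb/c mice, 5 weeks old, six per group. Right mid-flank depilated under i.p. anaesthesia, needle-scarified 24 h later and inoculated with 70 μL HSV-1 AR-29 (10^5 PFU/mL). Topical 0.7% w/w O/W emulsion or ACV cream (50 mg/g) starts 4 h post-infection, 5 times daily for 10 days. Lesions are scored daily.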

The test system of data set [4] is Human alphaherpesvirus 1. Description: Antiviral activity against ACV-sensitive Herpes simplex virus 1 KOS infected in female Balb/c mouse assessed as reduction in ulcerated lesion at 0.7% w/w applied topically 5 times a day at 3 hrs interval for 10 days measured on day 2 to day 7 post infection. It counts as functional, organism-based. Particulars: strain KOS. In outline:
(§3)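 Balb/c mice (5 weeks, 22–27 g; six per group, sexes tested separately) had the right mid-flank depilated under i.p. anaesthesia and needle-scarified 24 h later. They were inoculated with 70 μL HSV-1 KOS (10^5 PFU/mL). From 4 h post-infection, O/W emulsion with 0.7% w/w mangiferin or ACV cream (50 mg/g) was applied topically 5 times daily for 10 days. Lesions were scored daily.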

Data set [5] concerns Human alphaherpesvirus 1. Description: Antiviral activity against ACV-resistant Herpes simplex virus 1 AR-29 infected in male Balb/c mouse assessed as reduction in zosteriform lesion at 0.7% w/w applied topically 5 times a day at 3 hrs interval for 10 days measured on day 5 post infection. The format is functional, organism-based. The procedure, abridged:
as §2

Data set [6] in a line: Toxicity in Balb/c mouse infected with ACV-sensitive Herpes simplex virus 1 KOS assessed as death at 0.7% w/w applied topically 5 times a day at 3 hrs interval for 10 days measured on day 10 post infection. Particulars: in vivo, topical_or_ocular.
A short description of data set [7]: Selectivity index, ratio of CC50 for African green monkey Vero cells to IC50 for Herpes simplex virus 1 AR-29 infected in African green monkey Vero cells. It counts as toxicity. Particulars: read-out: Ratio CC50/IC50. In outline: (§4)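 SI = CC50 (Vero, MTT, 72 h) / IC50 from plaque reduction with mangiferin added at infection (0 h) against HSV-1 AR-29 or KOS; IC50 by linear regression of viral inhibition curves.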

Data set [8] concerns Human alphaherpesvirus 1. Description: Antiviral activity against ACV-resistant Herpes simplex virus 1 AR-29 infected in female Balb/c mouse assessed as reduction in skin lesion at 0.7% w/w applied topically 5 times a day at 3 hrs interval for 10 days. It counts as functional, organism-based. The procedure, abridged: as §2
Data set [9] deals with Human alphaherpesvirus 1. Description: Virucidal activity against ACV-resistant Herpes simplex virus 1 AR-29 infected in African green monkey Vero cells assessed as inhibition of viral inhibition at 3.12 to 25 ug/mL measured after 1 hr by plaque reduction assay. The format is functional, organism-based. In outline:
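HSV-1 AR-29 suspension is incubated with mangiferin (3.12–25 μg/mL) for 1 h at 37 °C, then titrated by plaque reduction on Vero cells. Agarose/MgCl2 overlay, 72 h, crystal violet stain. %VI is taken against virus control. Triplicate independent experiments.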
In general terms: In a plaque reduction assay, fewer plaques than in the control indicate reduced infectivity or spread.

Data set [10] deals with Human alphaherpesvirus 1. Kind of data set: Antiviral activity against ACV-resistant Herpes simplex virus 1 AR-29 infected in African green monkey Vero cells assessed as inhibition of viral infection at 3.12 ug/ml measured after 72 hrs by crystal violet staining based plaque reduction assay relative to control. The format is functional. Particulars: Human alphaherpesvirus 1, AR-29, Vero. The procedure, abridged: as §1

For data set [11], the system named is Human alphaherpesvirus 1. Kind of data set: Antiviral activity against ACV-sensitive Herpes simplex virus 1 KOS infected in African green monkey Vero cells assessed as suppression of viral replication by measuring reduction in ICP4 production at 12.5 ug/ml measured after 24 hrs by immunofluorescence assay relative to control. The format is functional, strain KOS. Set-up: scale not given: the % may be the effect or the level left. The procedure, abridged: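 Vero cells on coverslips infected with HSV-1 KOS and given mangiferin 1.56–12.5 μg/mL at 0 h. At 24 h cells fixed in cold acetone, blocked with skim milk, stained with mouse anti-ICP4 and FITC anti-mouse IgG; 100 cells per coverslip scored by fluorescence microscopy. Inhibition relative to infected untreated cells; duplicate independent experiments.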

Data set [12] relates to Human alphaherpesvirus 1. Kind of data set: Antiviral activity against ACV-sensitive Herpes simplex virus 1 KOS infected in African green monkey Vero cells assessed as inhibition of viral infection at 3.12 ug/ml measured after 72 hrs by crystal violet staining based plaque reduction assay relative to control. Particulars: Human alphaherpesvirus 1, strain KOS. It counts as functional. In outline:
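Vero monolayers infected with HSV-1 KOS (10^5 PFU/mL) with mangiferin (3.12, 6.25, 12.5, 25 μg/mL) added at infection (0 h). Overlay of nutrient agarose with 25 mM MgCl2; plaques counted after 72 h at 37 °C, 5% CO2, fixed in 20% formaldehyde/PBS and stained with 0.5% crystal violet. %VI versus virus control; triplicate experiments.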

The subject of data set [13] is Human alphaherpesvirus 1. Description: Antiviral activity against ACV-sensitive Herpes simplex virus 1 KOS infected in female Balb/c mouse assessed as change in epidermis thickness at 0.7% w/w applied topically 5 times a day at 3 hrs interval for 10 days measured on day 10 post infection by H and E staining based histological analysis. The settings on record: strain KOS.

Data set [14] has as its system Human alphaherpesvirus 1. Description: Antiviral activity against ACV-sensitive Herpes simplex virus 1 KOS infected in male Balb/c mouse assessed as reduction in ulcerated lesion at 0.7% w/w applied topically 5 times a day at 3 hrs interval for 10 days measured on day 5 post infection. It counts as functional, organism-based. The settings on record: strain KOS. In outline:
as §3

For data set [15], the system named is Human alphaherpesvirus 1. Description: Antiviral activity against ACV-resistant Herpes simplex virus 1 AR-29 infected in female Balb/c mouse assessed as change in epidermis thickness at 0.7% w/w applied topically 5 times a day at 3 hrs interval for 10 days measured on day 10 post infection by H and E staining based histological analysis. The format is functional, organism-based.

In data set [16] the test system is Human alphaherpesvirus 1. Kind of data set: Antiviral activity against ACV-sensitive Herpes simplex virus 1 KOS infected in African green monkey Vero cells assessed as inhibition of viral infection at 25 ug/ml measured after 72 hrs by crystal violet staining based plaque reduction assay relative to control. The format is functional. The settings on record: Human alphaherpesvirus 1, strain KOS. The procedure, abridged: as §1

In data set [17] the test system is Human alphaherpesvirus 1. Kind of data set: Antiviral activity against ACV-resistant Herpes simplex virus 1 AR-29 infected in female Balb/c mouse assessed as change in dermis thickness at 0.7% w/w applied topically 5 times a day at 3 hrs interval for 10 days measured on day 10 post infection by H and E staining based histological analysis. It counts as functional, organism-based.

A short description of data set [18]: Selectivity index, ratio of CC50 for African green monkey Vero cells to IC50 for Herpes simplex virus 1 KOS infected in African green monkey Vero cells. The format is toxicity. The settings on record: read-out: Ratio CC50/IC50. The procedure, abridged:
as §4

Data set [19] has as its system Human alphaherpesvirus 1. Description: Antiviral activity against ACV-resistant Herpes simplex virus 1 AR-29 infected in male Balb/c mouse assessed as reduction in ulcerated lesion at 0.7% w/w applied topically 5 times a day at 3 hrs interval for 10 days measured on day 7 post infection. It counts as functional, organism-based. The procedure, abridged:
as §2

Converted amounts (≈) assume the structure as drawn. The source made the active and inactive calls. The calls are words filed in the database; no cut-off is given here.

Regarding `O=c1c2cc(O)c(O)cc2oc2cc(O)c([C@@H]3O[C@H](CO)[C@@H](O)[C@H](O)[C@H]3O)c(O)c12` [MANGIFERIN], in the data set on Human alphaherpesvirus 1 [1], the concentration for half-maximal inhibition (IC50) – broadly, the point on the concentration scale where inhibition reaches its midpoint – came to 2.9 µg/mL (≈ 6.87 µM). Besides, the inhibition at 25 µg/mL with Human alphaherpesvirus 1 [2] and in the data set with Human alphaherpesvirus 1 [16] was 100% throughout. Further, the outcome with Human alphaherpesvirus 1 [3], with Human alphaherpesvirus 1 [5], in the data set with Human alphaherpesvirus 1 [8] and in the data set with Human alphaherpesvirus 1 [19] was Active. For the same compound, the result in the data set with Human alphaherpesvirus 1 [4], in the data set with Human alphaherpesvirus 1 [13], in the data set with Human alphaherpesvirus 1 [14], in the data set with Human alphaherpesvirus 1 [15] and in the data set on Human alphaherpesvirus 1 [17] was inactive. Further, the Activity result is given as “Non-Toxic” in [6] and 29.6% in the data set with Human alphaherpesvirus 1 [11]. Further, the selectivity ratio is over 172 in data set [7] and over 143 in data set [18]. In addition, the inhibition (as a rule, the relative decrease from the control value, in per cent) in the data set on Human alphaherpesvirus 1 [9] was “Active”. Moreover, the inhibition at 3.12 µg/mL was 57.6% in the data set with Human alphaherpesvirus 1 [10] and 37.5% in the data set on Human alphaherpesvirus 1 [12].
